The RNAGym collection of RNA variant scans (doi:10.1126/science.aae0568)
Fewer inactive variants are shown than the library holds.

B1: tRNA (parent)
chain: GUUCCGUUGGCGUAAUGGUAACGCGUCUCCCUCCUAAGGAGAAGACUGCGGGUUCGAGUCCCGUACGGAACG

Variants of: B1
Experiment: yeast fitness relative to wild type (ratio to wild type); higher = fitter; tRNA-Arg(CCU), competitive growth, 37 C, YPD
Outline: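 Variants of the tRNA-Arg(CCU) gene, chemically synthesised with a 3% per-site mutation rate at 69 sites, were placed at the native genomic locus in Saccharomyces cerevisiae. The pooled strains were competed in YPD at 37°C for 24 hours in six parallel replicates. Gene amplicons from the start population and from each end population were read by 100-nucleotide paired-end sequencing. Darwinian fitness relative to wild type came from changes in genotype frequencies; genotypes needed ≥ 100 starting reads, and estimates < 0.5 were set to 0.5.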

Going from G17A G58A C61U to G17C A21G C27U C33G A42U A57G, the yeast fitness falls from 0.59 to at most 0.5.

First: G17C A40U C66G
Second: G17C A20C G39A
The yeast fitness of the first is lower: at most 0.5 for the first, 0.528 for the second.

Compared with G17C A45C G48A U59A, G17C C22U U32C A40U C66U is lower in yeast fitness: 0.622 for the first, at most 0.5 for the second.

First: G17A G58A A69C
Second: G17C C27U A36G
The yeast fitness of the first is lower: 0.575 for the first, 0.714 for the second.

G17A G23C U64A A65C G67A and G17A G48A A57G cannot be ordered by yeast fitness: at most 0.5 for the first, at most 0.5 for the second.

Compared with G17A G18A A42C C61U, G17C C24A A69C is higher in yeast fitness: at most 0.5 for the first, 0.553 for the second.

First: G17A U26C U53G
Second: G17C A37C A40C C61U
The yeast fitness of the first is higher: 0.566 for the first, at most 0.5 for the second.

First: G17A G25C
Second: G17C A21G C27U C33G A42U G48A A57G
The yeast fitness of the first is higher: 0.705 for the first, at most 0.5 for the second.

Compared with G17C C22G A36C G39A A42G G63C, G17A G18C G39C is lower in yeast fitness: 0.842 for the first, 0.588 for the second.

Going from G17A U26A C62U to G17A C49G U53C, the yeast fitness falls from 0.614 to at most 0.5.

G17C A40G A42U C62U and G17C C22G U26A A43G C61U A65U cannot be ordered by yeast fitness: at most 0.5 for the first, at most 0.5 for the second.

Going from G17A U19A C30G to G17A U59A C66U, the yeast fitness falls from 0.66 to at most 0.5.

First: G17C A42U C62U
Second: G17A C49A G52C G56A A69G
The yeast fitness of the first is higher: 0.645 for the first, at most 0.5 for the second.

G17C C22G U26C U47A C66U and G17A G18C A20G G39C cannot be ordered by yeast fitness: at most 0.5 for the first, at most 0.5 for the second.

Going from G17A G50A C61A to G17C A65C, the yeast fitness rises from at most 0.5 to 0.67.

Compared with G17C A65U, G17C A43U C62U is lower in yeast fitness: 0.649 for the first, 0.632 for the second.

G17A U54A G56C G68A and G17C C22U U26C C46A G63A cannot be ordered by yeast fitness: at most 0.5 for the first, at most 0.5 for the second.

First: G17A G58C C62U
Second: G17C A21C C34G A37U A42U A57G
The yeast fitness of the first is higher: 0.543 for the first, at most 0.5 for the second.

Going from G17A C49A U54A to G17C A36U G44C, the yeast fitness falls from 0.614 to at most 0.5.

G17C C22G C24A and G17C C22U C29G G51C cannot be ordered by yeast fitness: at most 0.5 for the first, at most 0.5 for the second.

G17A U32A A43G G67C and G17A G41U A57C cannot be ordered by yeast fitness: at most 0.5 for the first, at most 0.5 for the second.

G17C C24G C46G C66U and G17A G18C G39C A69U cannot be ordered by yeast fitness: at most 0.5 for the first, at most 0.5 for the second.

First: G17A U54C
Second: G17C C24A U32C U47A G67C
The yeast fitness of the first is higher: 0.67 for the first, at most 0.5 for the second.

G17A G23C U54A C61G and G17A G25C C29G cannot be ordered by yeast fitness: at most 0.5 for the first, at most 0.5 for the second.

G17A U35G G63A G68C and G17A C49U C62A cannot be ordered by yeast fitness: at most 0.5 for the first, at most 0.5 for the second.

First: G17A G18A A20C A21G G50A C55G A69U
Second: G17A U19A G23A C31U C34A A43U
The yeast fitness of the first is higher: 0.642 for the first, at most 0.5 for the second.

G17A U54C A70G and G17C C27U A37G A65G cannot be ordered by yeast fitness: at most 0.5 for the first, at most 0.5 for the second.

Compared with G17A U59A, G17A C49A is lower in yeast fitness: 0.759 for the first, 0.677 for the second.

G17A U32A C49U C62A G67C and G17A G56A C66G cannot be ordered by yeast fitness: at most 0.5 for the first, at most 0.5 for the second.

G17A G18A U26C A42C C55U and G17A G41A C60G A65G cannot be ordered by yeast fitness: at most 0.5 for the first, at most 0.5 for the second.

Compared with G17C A42G, G17C A42U is higher in yeast fitness: 0.528 for the first, 0.703 for the second.

G17A G25C G39A and G17A G44A A70C cannot be ordered by yeast fitness: at most 0.5 for the first, at most 0.5 for the second.

G17C A42G C55U and G17C A20G U53G A70U cannot be ordered by yeast fitness: at most 0.5 for the first, at most 0.5 for the second.

Compared with G17A U35A G44A G50A, G17C A37C A45U is higher in yeast fitness: at most 0.5 for the first, 0.659 for the second.

Going from G17A U35G G48C G67C to G17A U19G A37G C66U A69U, the yeast fitness rises from 0.558 to 0.562.

G17A C60A C61A and G17C C22G A42G C46A cannot be ordered by yeast fitness: at most 0.5 for the first, at most 0.5 for the second.

Going from G17C C24A U47A G67C to G17A G56C G58C, the yeast fitness rises from 0.569 to 0.585.

Going from G17C C22U U32C C46U to G17A C61U, the yeast fitness rises from at most 0.5 to 0.924.

Compared with G17A U64C C66U, G17C C24G G48C is lower in yeast fitness: 0.69 for the first, at most 0.5 for the second.

Going from G17A G38C A45U C66U to G17C A43C, the yeast fitness rises from at most 0.5 to 0.734.

Compared with G17A G50A, G17A U28A G51A C60G A65G C66G is lower in yeast fitness: 0.833 for the first, at most 0.5 for the second.

G17A U19C C34A A40G C66U and G17A G38A C49A U54A cannot be ordered by yeast fitness: at most 0.5 for the first, at most 0.5 for the second.

Going from G17A C61A G63A to G17C A42C C60A, the yeast fitness falls from 0.66 to at most 0.5.

Compared with G17C C24G U28A C30U A65U A69C, G17A G25C A40U C66G is lower in yeast fitness: 0.571 for the first, at most 0.5 for the second.

First: G17A G51C
Second: G17C C22A U28C C66G G67C
The yeast fitness of the first is higher: 0.543 for the first, at most 0.5 for the second.

G17C C24G U28A C30U G38U A65U A69C and G17A U32C U54C C60G cannot be ordered by yeast fitness: at most 0.5 for the first, at most 0.5 for the second.

G17A U35G U59C and G17A G18A A42C C55U G63C cannot be ordered by yeast fitness: at most 0.5 for the first, at most 0.5 for the second.

Compared with G17A U54A G56C, G17C C22G C29A C46U A65C is lower in yeast fitness: 0.597 for the first, at most 0.5 for the second.

G17C A21U C33G and G17A U26C U28C A42C C66U cannot be ordered by yeast fitness: at most 0.5 for the first, at most 0.5 for the second.

First: G17A G67C
Second: G17A G67A
The yeast fitness of the first is higher: 0.834 for the first, 0.743 for the second.

Going from G17A G67U to G17A C60A, the yeast fitness falls from 0.808 to at most 0.5.

G17C A20G G51A and G17C A21C U26A cannot be ordered by yeast fitness: at most 0.5 for the first, at most 0.5 for the second.

Compared with G17A G63A A69C, G17A U32C A40G A65C is lower in yeast fitness: 0.537 for the first, at most 0.5 for the second.

Going from G17C A21U to G17C C27G, the yeast fitness falls from 0.559 to 0.558.

First: G17C C27U
Second: G17C C27A
The yeast fitness of the first is lower: 0.617 for the first, 0.674 for the second.

First: G17C A21U C33G G38A G52A
Second: G17A C66U
The yeast fitness of the first is lower: at most 0.5 for the first, 0.725 for the second.

Compared with G17C C27A C61G, G17C A21U A57U is higher in yeast fitness: at most 0.5 for the first, 0.564 for the second.

G17C C24G C46G U59C and G17C A20U C33G cannot be ordered by yeast fitness: at most 0.5 for the first, at most 0.5 for the second.

Going from G17A U53G to G17C A43U G56A A70U, the yeast fitness falls from 0.595 to at most 0.5.

Compared with G17C C24G C34U C66U, G17C C22A C31G C55G is lower in yeast fitness: 0.548 for the first, at most 0.5 for the second.

Compared with G17A G48C, G17A G48A is higher in yeast fitness: 0.827 for the first, 0.951 for the second.

G17C A21G C33A C49U and G17A U53G C55U cannot be ordered by yeast fitness: at most 0.5 for the first, at most 0.5 for the second.

Compared with G17C A45G, G17C A20G C30G A65U is lower in yeast fitness: 0.546 for the first, at most 0.5 for the second.

Compared with G17A U26C C61U A65G G67A, G17A G56A is higher in yeast fitness: at most 0.5 for the first, 0.878 for the second.

Going from G17C A42U A70G to G17A U47C, the yeast fitness rises from 0.653 to 0.774.

First: G17A U47A
Second: G17C C22A C24G U28C C33A
The yeast fitness of the first is higher: 0.823 for the first, at most 0.5 for the second.

G17A U19A G23A C34U and G17C A21C C34G A37U U47C G68C cannot be ordered by yeast fitness: at most 0.5 for the first, at most 0.5 for the second.

Compared with G17A U26G G51A, G17A U19C C24U is higher in yeast fitness: at most 0.5 for the first, 0.75 for the second.

G17A U19A C30U A37U G67A and G17A G50C C60A cannot be ordered by yeast fitness: at most 0.5 for the first, at most 0.5 for the second.

G17C C24G G38C and G17C A36U G48C U54C C60A U64G cannot be ordered by yeast fitness: at most 0.5 for the first, at most 0.5 for the second.

First: G17A G48C G56C
Second: G17A C60G G67A
The yeast fitness of the first is higher: 0.575 for the first, at most 0.5 for the second.

First: G17C C27A U32C C61A C66U
Second: G17C A20U A42U
The yeast fitness of the first is lower: at most 0.5 for the first, 0.604 for the second.

Going from G17A G41C to G17A G38C A70C, the yeast fitness falls from 0.816 to at most 0.5.

G17C A42U G44C A45U G58A and G17A C55G A70C cannot be ordered by yeast fitness: at most 0.5 for the first, at most 0.5 for the second.

Compared with G17A G41C C46A, G17A G41C C55A is lower in yeast fitness: 0.68 for the first, at most 0.5 for the second.

First: G17A G51A G56C G58C
Second: G17C C24G C46G
The yeast fitness of the first is lower: at most 0.5 for the first, 0.519 for the second.

G17C C22U U32C A40U A65G and G17C C24G C30U G50C cannot be ordered by yeast fitness: at most 0.5 for the first, at most 0.5 for the second.

G17A G18C A21U C55U U59A C62A and G17A U35G A65U cannot be ordered by yeast fitness: at most 0.5 for the first, at most 0.5 for the second.

First: G17C C22G A65G
Second: G17A G25C A40U G63A
The yeast fitness of the first is higher: 0.6 for the first, at most 0.5 for the second.

Compared with G17C C22G C30U G41C C46U A65U, G17A U35G G48C is higher in yeast fitness: at most 0.5 for the first, 0.502 for the second.

G17C A45C G48A U59A A70C and G17A U35A U54G cannot be ordered by yeast fitness: at most 0.5 for the first, at most 0.5 for the second.

Compared with G17A G52C, G17C A57U is lower in yeast fitness: 0.65 for the first, 0.52 for the second.

Going from G17C A20G to G17C C24G U28A C30U G52A, the yeast fitness falls from 0.553 to at most 0.5.

G17A U47G G67A A69C gave a yeast fitness of 0.559.
